Experimental data as given in ChEMBL document CHEMBL4680084, “New β-Lactam Derivatives Modulate Cell Adhesion and Signaling Mediated by RGD-Binding and Leukocyte Integrins” (J Med Chem, 2016).
pEC50, pIC50: −log10 of the molar value. Calls of active or inactive are those of the source. The rule behind the calls is not given here.

How the values were obtained:
[1] = target: Integrin alpha-L/beta-2 (LFA-1) (Homo sapiens) (UniProt P20701+P05107); experiment: Antagonist activity at alphaLbeta2 in human Jurkat E6.1 cells assessed as reduction in ICAM-1-induced ERK1/2 phosphorylation by Western blot analysis; assay type: cell-based; settings: filed as antagonist
HT-29 = experiment: Toxicity in human HT-29 cells assessed as induction of cell necrosis and/or apoptosis incubated for 3 hrs by annexin V-PE and 7-AAD staining based by flow cytometry; settings: ht-29, 3 h
Summary of the method: (§1)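 After 3 h incubation, cells resuspended in complete medium and stained with annexin V-PE/7-AAD reagent for 20 min at room temperature in the dark. Flow cytometry sorted cells into viable, early apoptotic and late apoptotic/necrotic populations.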

Integrin alpha-4/beta-1 [2] = target: T1, Integrin alpha-4/beta-1 (Homo sapiens, UniProt P05556+P13612); experiment: Inhibition of fibronectin binding to […] isolated from human Jurkat E6.1 cells incubated for 1 hr by scintillation-proximity assay based competitive solid-phase binding assay; assay type: tissue-based
[3] = target: Integrin alpha-L/beta-2 (Homo sapiens); experiment: Binding affinity to human alphaLbeta2 incubated for 1 hr by scintillation-proximity assay based competitive solid-phase binding assay
Integrin alpha-4/beta-1 [4] = target: T1, Integrin alpha-4/beta-1; experiment: Antagonist activity at alpha4beta1 in human Jurkat E6.1 cells assessed as reduction in cell adhesion to VCAM1 pre-incubated for 30 mins before VCAM1 and further incubated for 30 mins by […]; assay type: cell-based
[5] = target: Integrin alpha-IIb/beta-3 (Homo sapiens, UniProt P05106+P08514); experiment: Inhibition of fibrinogen binding to alpha2bbeta3 isolated from human HEL cells incubated for 1 hr by […] competitive solid-phase binding assay
Integrin alpha-V/beta-3 [6] = target: T2, Integrin alpha-V/beta-3 (Homo sapiens, UniProt P05106+P06756); experiment: Agonist activity at human alphaVbeta3 expressed in HEK293 cells assessed as reduction in fibronectin-induced ERK1/2 phosphorylation at 1 to 100 nM by Western blot analysis; assay type: cell-based; settings: filed as agonist, dose 1-100 nM
Integrin alpha-5/beta-1 = Integrin alpha-5/beta-1 (Homo sapiens, UniProt P05556+P08648); experiment: Agonist activity at alpha5beta1 in human K562 cells assessed as increase in cell adhesion to fibronectin at 10 ug/ml […] and further incubated for 1 hr in presence of neutralizing antibody against the alpha5 integrin subunit by nitrophenyl-N-acetyl-beta-D-glucosaminide substrate based chromogenic assay; settings: dose 10.0 µg/ml, time 90.0 min
Integrin alpha-V/beta-3 [7] = target: T2, Integrin alpha-V/beta-3; experiment: Antagonist activity at alphaVbeta3 in human SK-MEL-24 cells assessed as reduction in cell adhesion to fibronectin pre-incubated for 30 mins before fibronectin and further incubated for 1 hr by nitrophenyl-N-acetyl-beta-D-glucosaminide substrate based chromogenic assay
Summary of the method: (§2)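 Compound or methanol vehicle pre-incubated with cells for 30 min at room temperature. Cells then plated on wells coated overnight at 4 °C with fibronectin 10 µg/mL (SK-MEL-24, K562, HT-29) or fibrinogen 10 µg/mL (MCF7, HEL). Seeding was 50,000 cells/well, or 100000 for HEL. Adhesion ran 1 h at room temperature. Wells washed with 1% BSA/PBS. Quadruplicate, at least three repeats.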
Target sequence in this assay (P05106 27-788 limits assumed): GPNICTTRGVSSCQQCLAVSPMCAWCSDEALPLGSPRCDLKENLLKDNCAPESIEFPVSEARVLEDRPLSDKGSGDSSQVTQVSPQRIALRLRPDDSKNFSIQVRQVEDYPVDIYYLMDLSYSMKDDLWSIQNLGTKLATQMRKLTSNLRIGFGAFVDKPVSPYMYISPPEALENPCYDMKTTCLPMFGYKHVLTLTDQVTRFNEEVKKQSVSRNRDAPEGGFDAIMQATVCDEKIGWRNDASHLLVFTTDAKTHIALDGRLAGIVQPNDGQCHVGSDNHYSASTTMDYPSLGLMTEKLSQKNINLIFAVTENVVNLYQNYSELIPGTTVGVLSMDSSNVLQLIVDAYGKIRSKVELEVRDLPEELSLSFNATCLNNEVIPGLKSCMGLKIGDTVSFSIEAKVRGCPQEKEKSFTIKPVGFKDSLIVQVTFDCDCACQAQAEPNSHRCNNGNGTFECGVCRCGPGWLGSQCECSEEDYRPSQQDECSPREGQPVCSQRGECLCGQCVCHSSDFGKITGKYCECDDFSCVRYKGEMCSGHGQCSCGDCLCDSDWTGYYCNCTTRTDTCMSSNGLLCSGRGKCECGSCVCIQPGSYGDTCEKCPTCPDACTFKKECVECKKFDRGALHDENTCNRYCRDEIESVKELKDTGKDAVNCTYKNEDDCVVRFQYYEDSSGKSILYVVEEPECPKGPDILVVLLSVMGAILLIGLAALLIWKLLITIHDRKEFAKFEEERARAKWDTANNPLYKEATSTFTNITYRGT
Target sequence in this assay (P06756 31-889 limits assumed): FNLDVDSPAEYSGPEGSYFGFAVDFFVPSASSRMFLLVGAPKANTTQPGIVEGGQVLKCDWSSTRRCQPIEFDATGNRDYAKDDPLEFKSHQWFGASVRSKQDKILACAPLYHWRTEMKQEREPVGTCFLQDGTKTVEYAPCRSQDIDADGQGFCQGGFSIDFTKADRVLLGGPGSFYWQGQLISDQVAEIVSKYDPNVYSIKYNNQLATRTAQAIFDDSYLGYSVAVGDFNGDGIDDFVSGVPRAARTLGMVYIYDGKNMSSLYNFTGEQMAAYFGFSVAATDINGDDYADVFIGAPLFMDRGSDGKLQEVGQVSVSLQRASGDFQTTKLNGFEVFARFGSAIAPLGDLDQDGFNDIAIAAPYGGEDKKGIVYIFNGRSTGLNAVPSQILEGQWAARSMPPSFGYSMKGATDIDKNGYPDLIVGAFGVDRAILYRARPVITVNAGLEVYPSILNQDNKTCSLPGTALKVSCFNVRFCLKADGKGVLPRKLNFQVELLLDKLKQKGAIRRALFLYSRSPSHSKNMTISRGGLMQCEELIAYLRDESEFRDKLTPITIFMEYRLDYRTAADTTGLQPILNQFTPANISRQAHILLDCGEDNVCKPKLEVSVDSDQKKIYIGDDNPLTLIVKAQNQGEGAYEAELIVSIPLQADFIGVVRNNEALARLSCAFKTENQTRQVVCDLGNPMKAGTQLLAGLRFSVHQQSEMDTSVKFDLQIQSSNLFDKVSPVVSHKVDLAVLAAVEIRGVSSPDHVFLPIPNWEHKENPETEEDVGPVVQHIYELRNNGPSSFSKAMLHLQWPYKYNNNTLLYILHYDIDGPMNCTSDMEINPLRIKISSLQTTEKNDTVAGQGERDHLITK
Target sequence in this assay (P06756 891-1048 limits assumed): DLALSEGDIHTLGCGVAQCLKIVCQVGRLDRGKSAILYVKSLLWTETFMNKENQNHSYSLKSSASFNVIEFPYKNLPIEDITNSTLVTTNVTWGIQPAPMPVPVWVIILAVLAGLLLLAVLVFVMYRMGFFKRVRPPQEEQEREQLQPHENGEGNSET

K562 = experiment: Toxicity in human K562 cells assessed as induction of cell necrosis and/or apoptosis incubated for 3 hrs by annexin V-PE and 7-AAD staining based by flow cytometry; settings: k562, 3 h; summary of the method: as §1
Integrin alpha-4/beta-1 [8] = target: T1, Integrin alpha-4/beta-1; experiment: Agonist activity at alpha4beta1 in human Jurkat E6.1 cells assessed as increase in cell adhesion to VCAM1 pre-incubated for 30 mins before VCAM1 and further incubated for 30 mins by […]; assay type: cell-based
Summary of the method: (§3)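 Jurkat E6.1 cells labelled with CellTracker green CMFDA (12.5 µM, 30 min, 37 °C), washed, then pre-incubated 30 min at 37 °C with compound or methanol. Plated at 500,000/well on VCAM-1 (α4β1) or ICAM-1 (αLβ2) coated wells (5 µg/mL) for 30 min at 37 °C. Cells lysed in 0.5% Triton X-100; fluorescence read Ex485/Em535. Quadruplicate, at least three repeats.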

[9] = target: Integrin alpha-L/beta-2 (LFA-1) (Homo sapiens, UniProt P05107+P20701); experiment: Agonist activity at alphaLbeta2 in human Jurkat E6.1 cells assessed as increase in cell adhesion to ICAM1 pre-incubated for 30 mins before ICAM1 and further incubated for 30 mins by […]; assay type: cell-based; summary of the method: as §3
Integrin alpha-V/beta-3 [10] = target: T2, Integrin alpha-V/beta-3; experiment: Agonist activity at alphaVbeta3 in human SK-MEL-24 cells assessed as increase in cell adhesion to fibronectin pre-incubated for 30 mins before fibronectin and further incubated for 1 hr by nitrophenyl-N-acetyl-beta-D-glucosaminide substrate based chromogenic assay
Summary of the method: as §2, with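 “BSA/PBS. Adherent cells read by hexosaminidase substrate, absorbance 405 nm.” for “BSA/PBS.”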
Target sequence in this assay (P05106 27-788 limits assumed): as the sequence (P05106 27-788 limits assumed) above
Target sequence in this assay (P06756 31-889 limits assumed): as the sequence (P06756 31-889 limits assumed) above
Target sequence in this assay (P06756 891-1048 limits assumed): as the sequence (P06756 891-1048 limits assumed) above

Integrin alpha-4/beta-1 [11] = target: T1, Integrin alpha-4/beta-1; experiment: Agonist activity at alpha4beta1 in human Jurkat E6.1 cells assessed as increase in cell adhesion to VCAM1 at 10 ug/ml pre-incubated for 30 mins and further incubated for 30 mins in presence of neutralizing antibody against the alpha4 integrin subunit by nitrophenyl-N-acetyl-beta-D-glucosaminide substrate based chromogenic assay; settings: dose 10.0 µg/ml, time 60.0 min
Summary of the method: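 Agonist-coated wells (10 µg/mL in methanol). Cells pre-treated 10 min before plating with neutralizing anti-α5, anti-αv or anti-α4 antibody (10 µg/mL), or pre-incubated with c(-RGDfV) (1 µM). K562 plated at 50,000/well and Jurkat E6.1 at 500,000/well. Adhesion quantified as in the standard assay.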

T1 sequence (P05556 whole entry): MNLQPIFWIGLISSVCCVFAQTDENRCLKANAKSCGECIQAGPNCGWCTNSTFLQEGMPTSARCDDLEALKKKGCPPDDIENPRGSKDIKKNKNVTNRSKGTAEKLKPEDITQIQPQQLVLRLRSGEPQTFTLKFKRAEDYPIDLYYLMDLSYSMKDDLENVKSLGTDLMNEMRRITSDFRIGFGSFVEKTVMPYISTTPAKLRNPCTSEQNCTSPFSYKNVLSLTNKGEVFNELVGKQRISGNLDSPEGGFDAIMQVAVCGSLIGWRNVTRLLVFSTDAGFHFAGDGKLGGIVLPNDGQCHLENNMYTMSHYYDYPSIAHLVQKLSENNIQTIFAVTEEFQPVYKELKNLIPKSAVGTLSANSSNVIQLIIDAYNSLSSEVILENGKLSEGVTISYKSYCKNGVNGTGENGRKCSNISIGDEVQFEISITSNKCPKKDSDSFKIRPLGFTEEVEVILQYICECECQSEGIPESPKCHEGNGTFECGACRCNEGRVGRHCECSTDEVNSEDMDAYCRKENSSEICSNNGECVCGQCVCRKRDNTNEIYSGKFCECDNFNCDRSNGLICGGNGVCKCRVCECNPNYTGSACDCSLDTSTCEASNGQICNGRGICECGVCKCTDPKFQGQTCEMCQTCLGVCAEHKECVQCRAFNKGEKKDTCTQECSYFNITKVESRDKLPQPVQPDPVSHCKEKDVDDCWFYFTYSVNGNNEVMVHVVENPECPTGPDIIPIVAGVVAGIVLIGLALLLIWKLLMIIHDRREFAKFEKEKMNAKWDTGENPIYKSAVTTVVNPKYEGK
T1 sequence (P13612 whole entry): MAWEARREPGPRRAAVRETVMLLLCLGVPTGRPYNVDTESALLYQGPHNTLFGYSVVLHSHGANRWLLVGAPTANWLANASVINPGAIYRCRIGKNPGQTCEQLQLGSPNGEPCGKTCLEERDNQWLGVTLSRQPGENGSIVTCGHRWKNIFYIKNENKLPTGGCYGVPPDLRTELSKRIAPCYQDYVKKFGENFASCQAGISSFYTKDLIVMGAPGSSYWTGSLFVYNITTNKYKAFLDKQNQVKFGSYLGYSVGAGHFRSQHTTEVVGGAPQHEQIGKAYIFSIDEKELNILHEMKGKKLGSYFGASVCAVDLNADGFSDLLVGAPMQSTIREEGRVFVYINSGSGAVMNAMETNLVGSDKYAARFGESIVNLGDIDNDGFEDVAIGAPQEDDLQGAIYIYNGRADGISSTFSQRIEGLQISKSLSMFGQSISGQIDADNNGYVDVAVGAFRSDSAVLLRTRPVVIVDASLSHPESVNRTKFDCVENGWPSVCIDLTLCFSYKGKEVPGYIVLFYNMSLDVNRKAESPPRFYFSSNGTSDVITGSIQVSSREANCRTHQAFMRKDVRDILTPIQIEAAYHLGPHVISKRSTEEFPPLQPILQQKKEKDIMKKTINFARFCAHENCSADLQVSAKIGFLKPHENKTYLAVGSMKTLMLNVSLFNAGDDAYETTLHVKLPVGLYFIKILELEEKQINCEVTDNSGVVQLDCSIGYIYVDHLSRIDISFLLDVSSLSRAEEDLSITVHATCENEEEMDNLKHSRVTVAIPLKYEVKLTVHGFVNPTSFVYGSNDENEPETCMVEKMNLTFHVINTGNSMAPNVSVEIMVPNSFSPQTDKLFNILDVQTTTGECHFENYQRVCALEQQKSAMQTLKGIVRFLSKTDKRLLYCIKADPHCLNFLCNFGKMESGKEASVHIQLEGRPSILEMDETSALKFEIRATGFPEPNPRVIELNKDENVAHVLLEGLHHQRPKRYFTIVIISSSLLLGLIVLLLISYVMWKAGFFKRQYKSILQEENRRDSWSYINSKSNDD
Sequence of Integrin alpha-IIb/beta-3 (P05106 27-788 limits assumed): as the sequence (P05106 27-788 limits assumed) above
Sequence of Integrin alpha-IIb/beta-3 (P08514 32-887 limits assumed): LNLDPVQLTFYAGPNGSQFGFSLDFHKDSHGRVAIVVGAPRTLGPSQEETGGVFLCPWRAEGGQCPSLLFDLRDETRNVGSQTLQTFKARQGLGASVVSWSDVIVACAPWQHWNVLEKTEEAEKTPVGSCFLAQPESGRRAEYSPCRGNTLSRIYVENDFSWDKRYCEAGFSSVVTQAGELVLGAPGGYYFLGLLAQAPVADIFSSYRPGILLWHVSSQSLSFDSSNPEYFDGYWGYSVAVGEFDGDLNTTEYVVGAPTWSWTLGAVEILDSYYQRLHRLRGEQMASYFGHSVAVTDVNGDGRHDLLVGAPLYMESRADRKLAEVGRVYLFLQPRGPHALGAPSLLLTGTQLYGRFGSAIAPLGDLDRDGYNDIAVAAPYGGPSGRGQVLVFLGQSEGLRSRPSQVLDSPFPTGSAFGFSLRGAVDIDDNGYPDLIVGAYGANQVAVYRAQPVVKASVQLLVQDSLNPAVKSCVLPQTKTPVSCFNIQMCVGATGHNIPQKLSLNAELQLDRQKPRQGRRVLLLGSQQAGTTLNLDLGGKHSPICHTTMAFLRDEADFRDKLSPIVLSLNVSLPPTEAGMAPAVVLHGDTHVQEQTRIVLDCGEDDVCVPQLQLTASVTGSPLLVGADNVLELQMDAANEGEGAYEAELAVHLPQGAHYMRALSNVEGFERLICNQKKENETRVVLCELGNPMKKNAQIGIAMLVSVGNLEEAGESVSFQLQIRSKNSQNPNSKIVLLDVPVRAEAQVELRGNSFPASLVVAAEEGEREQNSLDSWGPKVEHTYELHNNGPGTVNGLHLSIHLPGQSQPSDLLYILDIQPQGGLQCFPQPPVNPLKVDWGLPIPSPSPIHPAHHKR
Sequence of Integrin alpha-IIb/beta-3 (P08514 891-1039 limits assumed): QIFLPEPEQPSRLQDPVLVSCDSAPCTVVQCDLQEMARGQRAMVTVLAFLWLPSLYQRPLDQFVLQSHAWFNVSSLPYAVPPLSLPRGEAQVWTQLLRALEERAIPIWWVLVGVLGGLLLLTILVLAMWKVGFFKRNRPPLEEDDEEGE

SMILES	Activity [1]	Activity (HT-29)	pIC50 (Integrin alpha-4/beta-1 [2])	pIC50 [3]	pIC50 (Integrin alpha-4/beta-1 [4])	pIC50 [5]	Activity (Integrin alpha-V/beta-3 [6])	Activity (Integrin alpha-5/beta-1)	pIC50 (Integrin alpha-V/beta-3 [7])	Activity (K562)	pEC50 (Integrin alpha-4/beta-1 [8])	pEC50 [9]	pEC50 (Integrin alpha-V/beta-3 [10])	Activity (Integrin alpha-4/beta-1 [11])
Nc1ccc(CNC(=O)N2C(=O)CC2CC(=O)O)cc1.O=C(O)C(F)(F)F (stereo not drawn)	Dose-dependent effect	Non-Toxic	6.30	8.17	6.24	< 6.00	Active	inactive	7.14	Non-Toxic				
Cc1ccccc1NC(=O)N1C(=O)CC1CC(=O)NCC(=O)O (stereo not drawn)		Non-Toxic	< 6.00		< 5.30				< 5.30	Non-Toxic	< 5.30	< 5.30	< 5.30	inactive
NCc1ccc(NC(=O)N2C(=O)CC2CC(=O)NCCC(=O)O)cc1.O=C(O)C(F)(F)F (stereo not drawn)		Non-Toxic			< 5.30	< 6.00			< 5.30	Non-Toxic	< 5.30	< 5.30	< 5.30	inactive
